Source: the array DNA melting data of Ke et al. (doi:10.1101/2024.01.08.574731)

Key:
[1] = folding enthalpy; higher = less favourable; fluorescence melt of hairpins on a sequencing array, two-state fit; details: sodium 0.088 M
Summary of the method: (§1)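 With Cy3 and quencher oligos annealed, library hairpins on a sequenced MiSeq flow cell were imaged for Cy3 fluorescence in 50 mM Na-HEPES pH 8.0, 25 mM NaCl, in 2.5 °C steps up to 60 °C. Melting temperature and folding enthalpy were derived from bootstrapped two-state fits of signals normalised to pre-quench Cy3 and to control constructs. Four replicates were combined by inverse variance, with fitted temperatures raised by 9.35 °C to match UV melts.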

[2] = melting temperature; fluorescence melt of hairpins on a sequencing array, two-state fit, raised by 9.35 °C to match UV melts; details: sodium 0.088 M
Summary of the method: as §1

GCGTTCGAAAGAATCGC ((((((....))).))) gave a folding enthalpy [1] of -33.5 kcal/mol and a Tm [2] of 50.2 °C.

GCGTTCGGAAACGAATGC ((.((((....)))).)) showed a folding enthalpy [1] of -42.1 kcal/mol and a Tm [2] of 58.7 °C.

With GCGTTCGGAAACGAGCGC (((.(((....))).))) the folding enthalpy [1] was -33.6 kcal/mol and the Tm [2] was 66 °C.

GCGTTCTGACGC ((((....)))) showed a folding enthalpy [1] of -25.1 kcal/mol and a Tm [2] of 55.3 °C.

For GCGTTGCCACGC ((((....)))), the folding enthalpy [1] was -14.3 kcal/mol and the Tm [2] was 53.8 °C.

In the case of GCGTTGCGAAAGCAAAGC ((.((((....)))).)), the folding enthalpy [1] was -30.4 kcal/mol and the Tm [2] was 66 °C.

With GCGTTGCGAAAGCATTGC ((..(((....)))..)) the folding enthalpy [1] was -17.7 kcal/mol and the Tm [2] was 43.5 °C.

Work on GCGTTGCGAAAGCCATGC ((.(.((....)).).)) yielded a folding enthalpy [1] of -25.4 kcal/mol and a Tm [2] of 40.2 °C.

In the case of GCGTTGCGAAAGCGATGC ((.(.((....)).).)), the folding enthalpy [1] was -21.9 kcal/mol and the Tm [2] was 57.6 °C.

GCGTTGCGAAAGCGTCGC (((..((....))..))) gave a folding enthalpy [1] of -20.8 kcal/mol and a Tm [2] of 63.6 °C.

Sequence GCGTTGCGAAAGCTCCGC (((..((....))..))) has a folding enthalpy [1] of -17.9 kcal/mol and a Tm [2] of 54.6 °C.

In the case of GCGTTGGAACGC ((((....)))), the folding enthalpy [1] was -16.5 kcal/mol and the Tm [2] was 52.4 °C.

GCGTTGGACGC ((((...)))) gave a folding enthalpy [1] of -19.5 kcal/mol and a Tm [2] of 52.7 °C.

With GCGTTGGGAAACCAGCGC (((.(((....))).))) the folding enthalpy [1] was -45.2 kcal/mol and the Tm [2] was 58.3 °C.

Sequence GCGTTGGGAAACCGACGC ((((.((....)).)))) has a folding enthalpy [1] of -40.3 kcal/mol and a Tm [2] of 64 °C.

GCGTTGTTACGC ((((....)))) showed a folding enthalpy [1] of -23.2 kcal/mol and a Tm [2] of 54.3 °C.

Work on GCGTTTAACGC ((((...)))) yielded a folding enthalpy [1] of -21.4 kcal/mol and a Tm [2] of 56.6 °C.

GCGTTTACGAAAGTACGC (((..(((....)))))) showed a folding enthalpy [1] of -24.4 kcal/mol and a Tm [2] of 47.9 °C.

In the case of GCGTTTGGAAACAAATGC ((.((((....)))).)), the folding enthalpy [1] was -47.9 kcal/mol and the Tm [2] was 51.7 °C.

GCGTTTGGAAACAGACGC ((((.((....)).)))) gave a folding enthalpy [1] of -39.4 kcal/mol and a Tm [2] of 52.7 °C.

With GCTAAAGGAAACTTTGGC ((.((((....)))).)) the folding enthalpy [1] was -30.4 kcal/mol and the Tm [2] was 41.1 °C.

GCTAACACGAAAGTGAGC (((..(((....)))))) gave a folding enthalpy [1] of -20.2 kcal/mol and a Tm [2] of 39.4 °C.

Work on GCTAACGAAAGTTAAGC ((((((....))).))) yielded a folding enthalpy [1] of -27.1 kcal/mol and a Tm [2] of 46.2 °C.

GCTAACGAAAGTTACAGC ((((((....)))..))) showed a folding enthalpy [1] of -18.3 kcal/mol and a Tm [2] of 35.1 °C.

Work on GCTAACGAAAGTTCGAGC ((((((....)))..))) yielded a folding enthalpy [1] of -14.9 kcal/mol and a Tm [2] of 32.5 °C.

In the case of GCTAACGAAAGTTGGAGC ((((((....)))..))), the folding enthalpy [1] was -19.9 kcal/mol and the Tm [2] was 33.1 °C.

With GCTAACGGAAACGTTAGC (((((((....))))))) the folding enthalpy [1] was -47.9 kcal/mol and the Tm [2] was 66.2 °C.

Sequence GCTAAGCCGAAAGGCAGC (((..(((....)))))) has a folding enthalpy [1] of -18.6 kcal/mol and a Tm [2] of 50 °C.

GCTAAGCGAAAGCCAAGC (((..((....))..))) showed a folding enthalpy [1] of -20.3 kcal/mol and a Tm [2] of 38 °C.

For GCTAAGCGAAAGCGCAGC (((..((....))..))), the folding enthalpy [1] was -30.2 kcal/mol and the Tm [2] was 66.5 °C.

Sequence GCTAAGCGAAAGCTACGC ((..(((....)))..)) has a folding enthalpy [1] of -13.2 kcal/mol and a Tm [2] of 39.2 °C.

With GCTAAGGAAACTTAGC ((((((....)))))) the folding enthalpy [1] was -24.6 kcal/mol and the Tm [2] was 52 °C.

Work on GCTAAGGCGAAAGCCAGC (((..(((....)))))) yielded a folding enthalpy [1] of -16 kcal/mol and a Tm [2] of 48.6 °C.

GCTACACGAAAGTGGAGC (((.(((....))).))) gave a folding enthalpy [1] of -43.5 kcal/mol and a Tm [2] of 67 °C.

GCTACAGGAAACCGTAGC (((((.(....).))))) showed a folding enthalpy [1] of -31.6 kcal/mol and a Tm [2] of 47.7 °C.

For GCTACAGGAAACTATAGC ((((.((....)).)))), the folding enthalpy [1] was -12.1 kcal/mol and the Tm [2] was 31.7 °C.

Sequence GCTACCGAAAGGTAAGC ((((((....))).))) has a folding enthalpy [1] of -35 kcal/mol and a Tm [2] of 53.2 °C.

Work on GCTACCGAAAGGTGAGC ((((((....))).))) yielded a folding enthalpy [1] of -23.3 kcal/mol and a Tm [2] of 51 °C.

For GCTACCGAAAGGTGGAGC ((((((....)))..))), the folding enthalpy [1] was -15.3 kcal/mol and the Tm [2] was 41.3 °C.

With GCTACCGAAAGGTGTAGC ((((((....)))..))) the folding enthalpy [1] was -21.7 kcal/mol and the Tm [2] was 47.1 °C.

Sequence GCTACCGGAAACGATAGC ((((.((....)).)))) has a folding enthalpy [1] of -31.6 kcal/mol and a Tm [2] of 43.7 °C.

GCTACGCCGAAAGGCAGC (((..(((....)))))) gave a folding enthalpy [1] of -11.9 kcal/mol and a Tm [2] of 42.3 °C.

Sequence GCTACGCGAAAGCACAGC (((..((....))..))) has a folding enthalpy [1] of -21.2 kcal/mol and a Tm [2] of 46.5 °C.

GCTACGCGAAAGCGTCGC ((.((((....)))).)) gave a folding enthalpy [1] of -19.3 kcal/mol and a Tm [2] of 57.7 °C.

GCTACGCGAAAGCGTTGC ((.((((....)))).)) gave a folding enthalpy [1] of -27.2 kcal/mol and a Tm [2] of 65 °C.

With GCTACGGGAAACCGTAGC (((((((....))))))) the folding enthalpy [1] was -38.1 kcal/mol and the Tm [2] was 68.8 °C.

Sequence GCTACGGGAAACTGTAGC (((((.(....).))))) has a folding enthalpy [1] of -48.3 kcal/mol and a Tm [2] of 52.1 °C.

Sequence GCTACGGGAAACTGTGGC ((.((.(....).)).)) has a folding enthalpy [1] of -30.7 kcal/mol and a Tm [2] of 41.1 °C.

For GCTACTACGAAAGTAAGC (((..(((....)))))), the folding enthalpy [1] was -13.6 kcal/mol and the Tm [2] was 29.5 °C.

Work on GCTAGAGAAATCTAGC ((((((....)))))) yielded a folding enthalpy [1] of -30.4 kcal/mol and a Tm [2] of 50.3 °C.

For GCTAGAGGAAACTCTGGC ((.((((....)))).)), the folding enthalpy [1] was -37.9 kcal/mol and the Tm [2] was 48 °C.

In the case of GCTAGCACGAAAGTGAGC (((..(((....)))))), the folding enthalpy [1] was -17.4 kcal/mol and the Tm [2] was 35.1 °C.

With GCTAGCCCGAAAGGGAGC (((..(((....)))))) the folding enthalpy [1] was -14.3 kcal/mol and the Tm [2] was 37.8 °C.

GCTAGCGAAAGCTCTAGC ((((((....)))..))) showed a folding enthalpy [1] of -15.3 kcal/mol and a Tm [2] of 38.5 °C.

With GCTAGCGAAAGCTGCAGC ((((((....)))..))) the folding enthalpy [1] was -13.2 kcal/mol and the Tm [2] was 46 °C.

With GCTAGCGAAAGCTTCAGC ((((((....)))..))) the folding enthalpy [1] was -10.9 kcal/mol and the Tm [2] was 39.1 °C.

In the case of GCTAGCGAAAGCTTTAGC ((((((....)))..))), the folding enthalpy [1] was -14 kcal/mol and the Tm [2] was 40.5 °C.

Work on GCTAGCGCGAAAGCGAGC (((..(((....)))))) yielded a folding enthalpy [1] of -12.9 kcal/mol and a Tm [2] of 44.9 °C.

GCTAGCGGAAACGCCAGC (((.(((....))).))) gave a folding enthalpy [1] of -23.6 kcal/mol and a Tm [2] of 48.4 °C.

Sequence GCTAGCGGAAACGCTAAC (.(((((....))))).) has a folding enthalpy [1] of -12.7 kcal/mol and a Tm [2] of 40 °C.

Sequence GCTAGGCGAAAGCATTGC ((.(.((....)).).)) has a folding enthalpy [1] of -19.2 kcal/mol and a Tm [2] of 42.1 °C.

In the case of GCTAGGCGAAAGCCAGGC ((..(((....)))..)), the folding enthalpy [1] was -16.8 kcal/mol and the Tm [2] was 54.9 °C.

For GCTAGGCGAAAGCCCAGC (((.(((....))).))), the folding enthalpy [1] was -23.7 kcal/mol and the Tm [2] was 50.7 °C.

GCTAGGCGAAAGCGCAGC (((..((....))..))) showed a folding enthalpy [1] of -15.8 kcal/mol and a Tm [2] of 39.6 °C.

Sequence GCTAGGCGAAAGCGTAGC ((((.((....)).)))) has a folding enthalpy [1] of -33 kcal/mol and a Tm [2] of 62.8 °C.

GCTAGGCGAAAGCTCAGC (((..((....))..))) showed a folding enthalpy [1] of -19.6 kcal/mol and a Tm [2] of 42.9 °C.

GCTAGGGCGAAAGCCAGC (((..(((....)))))) showed a folding enthalpy [1] of -15 kcal/mol and a Tm [2] of 48 °C.

Work on GCTAGGGGAAACCCCAGC (((.(((....))).))) yielded a folding enthalpy [1] of -29.8 kcal/mol and a Tm [2] of 49.1 °C.

GCTAGTCCGAAAGGAAGC (((..(((....)))))) gave a folding enthalpy [1] of -16.1 kcal/mol and a Tm [2] of 30 °C.
